Hits are enriched below; roughly 2.3% of the tested compounds scored in any of these assays.
TRPC4 block: inhibitors of mouse TRPC4 channel, primary screen, Fluo4 calcium, HEK293 TRPC4beta/mu-opioid cells; Short transient receptor potential channel 4 (Mus musculus), Q9QUQ5; 300,000 tested, 0.39% active; B-score at 10 µM; DAMGO-evoked Fluo4 calcium flux; stronger effect = lower value; AID 2247, 2010;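 active = B-score over 3 SD under the library average, no early fluorescence shift, positive overall ratio signal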
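test system = HEK293 cells with stable TRPC4beta plus mu-opioid receptor expression | detection = Fluo4 Ca2+ flux fluorescence | read-out = integrated fluorescence ratio relative to baseline, converted to per-well B score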
CR mimetic SO: reduction of superoxide in aged yeast, primary screen, HTS | 330,000 tested, 0.18% active | superoxide response (% of plate mean), % at 10 µM | S. cerevisiae aged cells, superoxide DHE fluorescence; stronger effect = lower value;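 active = superoxide response under a set limit, about three screen SD below normal, cut at about 65% in these data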;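 also: yeast aged for seven days with compound at 30 °C before DHE staining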
TRPC4 potent: positive allosteric modulators of TRPC4, primary screen, cell-based, mouse TRPC4beta, HEK293 mu-opioid, Fluo-4 calcium; B-score at 10 µM; Short transient receptor potential channel 4 (Mus musculus), Q9QUQ5; DAMGO EC20, Fluo-4 Ca2+ flux; stronger effect = higher value; 310,000 tested, 0.42% active;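 active = B-score of calcium response area above 5 SD of library B-scores, with initial fluorescence ratio within 5 SD of library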
TRPC6 inhibitor: mouse TRPC6 channel inhibitors, primary screen, cell-based, HEK293, membrane potential dye | 310,000 tested, 1.1% active | B-score at 10 µM | ACh-evoked depolarization; stronger effect = lower value;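 active = B-score under library mean minus 3 SD, initial fluorescence not abnormally high, positive integrated signal ratio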;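 also: B-score derived from integrated fluorescence ratio over the kinetic read; more negative B-score means stronger inhibition of depolarization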
Target sequence (Q61143 whole entry, looked up): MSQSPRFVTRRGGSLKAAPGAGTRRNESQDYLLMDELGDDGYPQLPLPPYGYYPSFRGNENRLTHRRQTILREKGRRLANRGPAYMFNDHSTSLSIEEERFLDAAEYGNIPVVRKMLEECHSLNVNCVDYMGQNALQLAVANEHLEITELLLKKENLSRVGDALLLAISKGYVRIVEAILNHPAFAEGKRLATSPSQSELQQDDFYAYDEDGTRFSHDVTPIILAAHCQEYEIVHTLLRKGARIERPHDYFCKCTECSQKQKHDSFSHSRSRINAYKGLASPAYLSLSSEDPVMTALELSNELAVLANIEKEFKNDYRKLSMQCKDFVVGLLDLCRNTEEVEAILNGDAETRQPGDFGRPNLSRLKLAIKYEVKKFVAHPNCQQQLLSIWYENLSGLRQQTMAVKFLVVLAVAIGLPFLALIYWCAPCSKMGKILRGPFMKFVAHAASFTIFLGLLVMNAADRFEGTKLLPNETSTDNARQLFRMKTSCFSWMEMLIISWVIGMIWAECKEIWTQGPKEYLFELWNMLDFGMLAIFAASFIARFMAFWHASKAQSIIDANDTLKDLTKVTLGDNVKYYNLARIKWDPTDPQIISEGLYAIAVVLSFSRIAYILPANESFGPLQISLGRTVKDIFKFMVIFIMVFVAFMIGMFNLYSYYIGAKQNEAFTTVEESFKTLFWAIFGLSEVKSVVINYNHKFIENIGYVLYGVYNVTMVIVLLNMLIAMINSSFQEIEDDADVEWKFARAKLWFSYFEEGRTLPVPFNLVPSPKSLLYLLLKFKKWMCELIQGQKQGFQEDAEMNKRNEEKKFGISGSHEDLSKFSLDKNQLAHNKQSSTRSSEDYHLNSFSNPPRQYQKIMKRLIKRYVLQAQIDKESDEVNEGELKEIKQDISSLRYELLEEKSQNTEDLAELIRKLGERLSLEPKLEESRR
TRPC6 activator: mouse TRPC6 channel activators, primary screen, cell-based, HEK293, membrane potential dye; B-score at 10 µM; AID 2550, 2010; Short transient receptor potential channel 6 (Mus musculus), Q61143; 310,000 tested, 0.13% active; HEK293-TRPC6 membrane potential dye fluorescence; stronger effect = higher value;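 active = B-score of the integrated fluorescence ratio above library mean plus 3 SD, and starting fluorescence ratio within library mean plus 5 SD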;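 also: higher score means more depolarization so channel activation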
TRPC4 act: activators of mouse TRPC4 channel, primary screen, Fluo4 calcium, HEK293 TRPC4beta/mu-opioid cells; Short transient receptor potential channel 4 (Mus musculus), Q9QUQ5; Fluo4 calcium fluorescence; stronger effect = higher value; B-score at 10 µM; 310,000 tested, 0.49% active; AID 2237, 2010;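 active = B-score above 5 SD of library B-scores, and initial fluorescence ratio not above library mean plus 5 SD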;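 also: positive B-score marks a calcium rise read as TRPC4 activation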
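Incubation: 45 min room-temperature Fluo4 loading, 110 s read / System: HEK293 cells stably co-expressing mouse TRPC4beta and mu-opioid receptor / Signal: Fluo4 fluorescence, kinetic / Control set: buffer (low) and maximal DAMGO (high) / Measure: integrated baseline-normalised fluorescence ratio, converted to per-well B score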
Large screens that a line does not name were inactive.

CCN1CCN(C(=O)NS(=O)(=O)c2ccc(C)cc2)CC1	none (no result: CR mimetic SO)
COCCN1CCN(c2c3c(nc4cc(-c5cccc(F)c5)nn24)CCC3)CC1	TRPC4 potent 11, TRPC4 act 60
C=CCn1c(NC(=O)c2ccco2)nc2ccccc21	none
N=c1n(Cc2ccccc2)c2ccccc2n1CC(O)COc1ccc(Cl)cc1Cl (centres undefined)	TRPC4 potent 12 (no result: CR mimetic SO)
COc1ccc(C(=O)COC(=O)c2cccc(-n3cnnn3)c2)c(OC)c1	none
Cc1ccccc1NC(=O)CN1C(=O)NC(C)(c2ccc3c(c2)OCO3)C1=O (centres undefined)	none
OC1CCCN(c2c3c(nc4cc(-c5cccc(F)c5)nn24)CCCC3)C1 (centres undefined)	none
O=C(CNS(=O)(=O)c1ccc2ccccc2c1)NCCc1ccccn1	TRPC4 act 137
Cc1ccccc1NS(=O)(=O)c1ccc2[nH]cc(C(=O)NCCCN3CCOCC3)c(=O)c2c1	TRPC6 inhibitor -6 (no result: TRPC4 block)
CCc1ccc(Nc2n[n+](-c3ccccc3)c(-c3cc(OC)c(OC)cc3Br)s2)cc1	none
COc1ccc(NC(=O)CSc2nc3ccsc3c(=O)n2Cc2ccccn2)c(OC)c1	none
CC(=O)Nc1cccc(NC(=O)Nc2cccc(F)c2)c1	none
C#CC[N+]1(CC#Cc2cccc3ccccc23)CCOCC1	TRPC4 potent 37
CCOC(=O)CC(NS(=O)(=O)c1ccc(OC)c(C)c1)c1cccc([N+](=O)[O-])c1 (centres undefined)	TRPC4 block -6
COc1ccc(C(CNC(=O)c2oc3ccc(Br)cc3c2C)N2CCCCC2)cc1 (centres undefined)	none
N=C1SCC(=O)N1c1ccc(Cl)cc1	none
CCCN(Cc1cc2ccc(C)cc2[nH]c1=O)S(=O)(=O)c1ccccc1	none
Brc1nnc2n1-c1ccccc1Sc1ccccc1-2	none
N#C/C(C(=O)c1ccccc1)=C1/CCCCCN1	none
COC(=O)c1ccc(C(=S)NCC2(N(C)C)CCCCC2)cc1	TRPC4 act 101
Fc1ccc(-n2cc(CNCCc3ccncc3)c(-c3ccccc3Cl)n2)cc1	TRPC4 block -6
Cc1cc(C)nc(N/N=C/C2=C(N3CCOCC3)C(=C\c3ccc(Cl)cc3)/CC2)n1	none
COc1cccc(NC(=O)CN2C(=O)C(c3ccc(C)cc3)=NC23CCCCCC3)c1	none
O=c1cc(-c2ccccc2Cl)oc2c(NS(=O)(=O)c3cc(Cl)cc(Cl)c3O)ccc(O)c12	TRPC4 act 120 (no result: TRPC4 block)
CCCCc1c(O)nc(SCC(=O)Nc2cccc3ccccc23)n(-c2ccccc2OC)c1=O	TRPC4 block -5
COC(=O)CSc1nnc2n(C3CCCCC3)c(=O)c3c4c(sc3n12)CCCC4	TRPC4 block -6
COc1ccc(C2CC(=O)C=C(NC3CCCC3)C2)cc1 (centres undefined)	none
CCC(=O)N1CCc2cc(S(=O)(=O)NCCCN(CC)Cc3ccccc3)ccc21	TRPC4 act 50
CCN1CCN(c2ccc(S(=O)(=O)N3CCCCC3)cc2NC(=O)Cc2ccc(OC)cc2)CC1	TRPC4 act 63
Cc1ccc(NC(=O)COc2ncnc3sccc23)cc1S(=O)(=O)N(C)C	none
CCOc1ccc2[nH]c3c(N4CCN(c5ccccn5)CC4)ncnc3c2c1	TRPC4 block -6
Cc1c(C(=O)N2CCCC2)oc2c1-c1nn(CC(=O)NCCCN3CCCCC3)cc1CC2	TRPC4 potent 11
C=CCn1c(NC(C)c2cc(Cl)ccc2O)nc2ccccc21 (centres undefined)	TRPC4 block -6
CCC(=O)Nc1ccc(C(=O)CSc2nnc(-c3ccccc3F)n2CCc2ccccc2)cc1	none
COc1ccc(N2CCN(S(=O)(=O)CCNC(=O)COc3ccc(Cl)cc3)CC2)cc1	none
O=[N+]([O-])c1ccc(OCCOCCOc2ccc([N+](=O)[O-])cc2)cc1	none
CC1CC(C)CN(CCCNS(=O)(=O)c2ccc3c(c2)CCN3C(=O)C2CC2)C1 (centres undefined)	TRPC4 act 66
